# Data published in ChEMBL document CHEMBL4043143, “2-N-Arylthiazole inhibitors of Mycobacterium tuberculosis” (Bioorg Med Chem Lett, 2017).
# The source made the active and inactive calls. The rule behind the calls is not given here.
# Assays:
# [1] = test system: Mycobacterium tuberculosis; test: Antitubercular activity against Mycobacterium tuberculosis H37Ra infected in THP-1 macrophages measured after 5 days post infection by luciferase reporter gene assay; type: functional; conditions: THP-1, 120 h
# How it was run: (§1)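 Firefly luciferase reporter Mtb infected THP-1 cells. Bacterial growth was read by luminescence five days post-infection, and the value was reported as the 50% inhibitory concentration. The assay medium used glucose and glycerol as the carbon source.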
# [2] = Metabolic stability in rat liver microsomes assessed as compound remaining at 1 uM measured after 30 mins; type: ADME, microsome; conditions: read-out: Stability
# [3] = Clearance in mouse at 1 mg/kg, iv; type: ADME, organism-based; conditions: in vivo
# How it was run: (§2)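 Mouse pharmacokinetics after 3 mg/kg oral or 1 mg/kg intravenous dosing. Clearance is in mL/min/kg. AUC is in μg*h/mL, with oral exposure normalised to the actual dose.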
# [4] = Half life in mouse at 3 mg/kg, po or 1 mg/kg, iv; type: ADME, organism-based; conditions: in vivo; how it was run: as §2
# [5] = test system: Mus musculus; test: Dose normalized AUC in mouse at 3 mg/kg, po or 1 mg/kg, iv; type: ADME, organism-based; conditions: in vivo; how it was run: as §2
# [6] = test system: Mycobacterium tuberculosis; test: Antitubercular activity against Mycobacterium tuberculosis H37Ra BSL2 infected in THP-1 macrophages after 5 days post infection by luciferase reporter gene assay; type: functional; conditions: H37Ra BSL2, THP-1, 120 h; how it was run: as §1
# [7] = test system: Mycobacterium tuberculosis; test: Antitubercular activity against Mycobacterium tuberculosis H37Ra BSL2 cultured in broth; type: functional
# How it was run: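 BSL2 H37Ra broth assay. MIC was taken as the concentration (μM) giving 70% growth inhibition versus control wells.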
# [8] = test system: Mycobacterium tuberculosis; test: Antitubercular activity against Mycobacterium tuberculosis Erdman BSL3 infected in BALB/c mouse assessed as reduction in colony forming units in lung homogenates at 100 mg/kg administered daily via oral gavage for 5 days per week for 4 weeks; type: functional, organism-based; conditions: Mycobacterium tuberculosis str. Erdman = ATCC 35801
# How it was run: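 BALB/c mice were infected intranasally with 10^6 cfu of the Erdman isolate, six mice per group. Dosing was 100 mg/kg daily, 5 days/week, for four weeks. Lung homogenates were plated for cfu. An early-control group was killed at the start of therapy to set the infection load, and a late-control group marked the endpoint and confirmed virulence. Rifampin at 10 mg/kg was the positive control.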
# [9] = test system: Mycobacterium tuberculosis; test: Antitubercular activity against Mycobacterium tuberculosis H37Rv BSL3 infected in THP-1 macrophages using middlebrook 7H9 broth media after 5 days post infection by luciferase reporter gene assay; type: functional; conditions: H37Rv BSL3, THP-1, 120 h
# [10] = test system: Mycobacterium tuberculosis; test: Antitubercular activity against Mycobacterium tuberculosis Erdman BSL3 infected in THP-1 macrophages using middlebrook 7H9 broth media after 5 days post infection by luciferase reporter gene assay; type: functional, Mycobacterium tuberculosis str. Erdman = ATCC 35801; conditions: BSL3, 120 h
# [11] = test system: Mycobacterium tuberculosis; test: Antitubercular activity against Mycobacterium tuberculosis H37Rv BSL3 infected in THP-1 macrophages using middlebrook 7H12 broth media after 5 days post infection by luciferase reporter gene assay; type: functional; conditions: H37Rv BSL3, THP-1, 120 h
# [12] = test system: Mycobacterium tuberculosis; test: Antitubercular activity against Mycobacterium tuberculosis H37Rv BSL3 infected in THP-1 macrophages under anaerobic condition after 5 days post infection by luciferase reporter gene assay; type: functional; conditions: H37Rv BSL3, THP-1, 120 h
# [13] = test system: Mycobacterium tuberculosis; test: Antitubercular activity against Mycobacterium tuberculosis Erdman BSL3 infected in THP-1 macrophages using middlebrook 7H12 broth media after 5 days post infection by luciferase reporter gene assay; type: functional, Mycobacterium tuberculosis str. Erdman = ATCC 35801; conditions: BSL3, THP-1, 120 h
compound,measurement,setting,value
CCc1ccc(Nc2nc(C)cs2)cc1,IC50,[1],120 nM
same,"remaining at 0.5 h, 1 µM",[2],0%
CCCCc1ccc(Nc2nc(CC(=O)O)c(C)s2)cc1,IC50,[1],100 nM
same,clearance,[3],7 mL/min/kg
same,half-life,[4],66 min
same,AUC/dose,[5],4.8 µg·h/mL
CO[C@H]1/C=C/O[C@@]2(C)Oc3c(C)c(O)c4c(O)c(c(/C=N/N5CCN(C)CC5)c(O)c4c3C2=O)NC(=O)/C(C)=C\C=C\[C@H](C)[C@H](O)[C@@H](C)[C@@H](O)[C@@H](C)[C@H](OC(C)=O)[C@@H]1C [RIFAMPIN],IC50,[6],30 nM
same,MIC70,[7],0.08 µM
CCC(C)c1ccc(Nc2nc(CC(=O)O)cs2)cc1 (racemic),IC50,[1],70 nM
same,clearance,[3],3 mL/min/kg
same,half-life,[4],168 min
same,AUC/dose,[5],14.4 µg·h/mL
same,Activity,[8],inactive
same,IC50,[6],70 nM
same,MIC70,[7],0.16 µM
same,IC50,[9],9.4 µM
same,MIC90,[10],6.3 µM
same,IC50,[11],> 100 µM
same,IC50,[12],96 µM
same,IC50,[13],> 100 µM
Cc1ccc(Nc2nc(C)cs2)cc1,IC50,[1],> 20000 nM
CCCCCc1ccc(Nc2nc(C)cs2)cc1,IC50,[1],40 nM
same,"remaining at 0.5 h, 1 µM",[2],3%
CCCCc1ccc(Nc2nc(C(C)(C)C(=O)O)cs2)cc1,IC50,[1],140 nM
same,clearance,[3],18 mL/min/kg
same,half-life,[4],300 min
same,AUC/dose,[5],1.4 µg·h/mL
CCCCc1ccc(Nc2nc(CC(N)=O)cs2)cc1,IC50,[1],860 nM
CCCCc1ccc(Nc2nc(CC(=O)O)cs2)cc1,IC50,[1],150 nM
same,clearance,[3],5 mL/min/kg
same,half-life,[4],186 min
same,AUC/dose,[5],4.9 µg·h/mL
same,Activity,[8],inactive
same,IC50,[6],150 nM
same,MIC70,[7],0.16 µM
same,MIC90,[10],7.8 µM
same,IC50,[11],91 µM
same,IC50,[12],17.8 µM
same,IC50,[13],56 µM
Cc1csc(Nc2ccc(C(C)(C)O)cc2)n1,IC50,[1],60 nM
same,"remaining at 0.5 h, 1 µM",[2],12%
CCCCCCc1ccc(Nc2nc(C)cs2)cc1,IC50,[1],50 nM
CCCCc1ccc(Nc2nc(CC(=O)O)c(Cl)s2)cc1,IC50,[1],70 nM
same,clearance,[3],5 mL/min/kg
same,half-life,[4],66 min
same,AUC/dose,[5],6 µg·h/mL
same,Activity,[8],inactive
same,IC50,[6],70 nM
same,MIC70,[7],0.39 µM
same,IC50,[9],6.3 µM
same,MIC90,[10],12.5 µM
same,IC50,[11],> 100 µM
same,IC50,[12],5.6 µM
same,IC50,[13],54 µM
CCC(C)c1ccc(Nc2nc(C)cs2)cc1 (stereo not drawn),IC50,[1],< 40 nM
same,"remaining at 0.5 h, 1 µM",[2],0%
Cc1csc(Nc2ccc(CCN(C)C)cc2)n1,IC50,[1],> 20000 nM
Cc1csc(Nc2ccc(C(C)C)cc2)n1,IC50,[1],10 nM
same,"remaining at 0.5 h, 1 µM",[2],0%
CCCCc1ccc(Nc2nc(C(C)C(=O)O)cs2)cc1 (stereo not drawn),IC50,[1],140 nM
same,clearance,[3],4 mL/min/kg
same,half-life,[4],54 min
same,AUC/dose,[5],4.8 µg·h/mL
O=C(O)Cc1csc(Nc2ccc(OCCC(F)(F)F)cc2)n1,IC50,[1],270 nM
same,clearance,[3],1.5 mL/min/kg
same,half-life,[4],96 min
same,AUC/dose,[5],15 µg·h/mL
Cc1csc(Nc2ccc(OCCO)cc2)n1,IC50,[1],3190 nM
same,"remaining at 0.5 h, 1 µM",[2],73%
CCCCc1ccc(Nc2nc(C(=O)O)cs2)cc1,IC50,[1],> 20000 nM
CCNCc1ccc(Nc2nc(C)cs2)cc1,IC50,[1],> 20000 nM
same,"remaining at 0.5 h, 1 µM",[2],0%
Cc1csc(Nc2ccc(C(C)(C)C)cc2)n1,IC50,[1],< 40 nM
same,"remaining at 0.5 h, 1 µM",[2],0%
CCCOc1ccc(Nc2nc(C)cs2)cc1,IC50,[1],150 nM
same,"remaining at 0.5 h, 1 µM",[2],4%
CCCCc1ccc(Nc2nc(C)cs2)cc1,IC50,[1],< 5 nM
same,"remaining at 0.5 h, 1 µM",[2],1%
same,Activity,[8],inactive
same,IC50,[6],40 nM
same,MIC70,[7],0.04 µM
same,MIC90,[10],7 µM
same,IC50,[11],47 µM
same,IC50,[12],12 µM
same,IC50,[13],> 100 µM
Cc1csc(Nc2ccc(OC3CCCC3)cc2)n1,IC50,[1],70 nM
same,"remaining at 0.5 h, 1 µM",[2],10%
Cc1csc(Nc2ccc(COCC(F)(F)F)cc2)n1,IC50,[1],< 40 nM
same,"remaining at 0.5 h, 1 µM",[2],1%
CCC(O)Cc1ccc(Nc2nc(C)cs2)cc1 (stereo not drawn),IC50,[1],400 nM
same,"remaining at 0.5 h, 1 µM",[2],1%
CC(C)(C)c1ccc(Nc2nc(CC(=O)O)cs2)cc1,IC50,[1],70 nM
same,clearance,[3],4 mL/min/kg
same,half-life,[4],66 min
same,AUC/dose,[5],24.1 µg·h/mL
same,Activity,[8],inactive
same,IC50,[6],70 nM
same,MIC70,[7],0.16 µM
same,IC50,[9],9.4 µM
same,MIC90,[10],6.3 µM
same,IC50,[11],> 100 µM
same,IC50,[12],> 100 µM
same,IC50,[13],63 µM
